Screening data (PubChem)
Fh CTSL1 inh: blocks F. hepatica cathepsin L1 in PFM18AAP counter-screen; recombinant F. hepatica cathepsin L1, Z-Leu-Arg-MCA fluorescence; AID 1906; inhibition, % at 5.96 µM; 0.49% of 300,000 active;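 active = inhibition above the mean of all tested compounds plus 3 SD, set per screening campaign, cut at about 17% in these data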;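 also: 0% = plate median of test compound wells and 100% = 1 µM Z-Phe-Ala-diazomethylketone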
Apaf1 inhib: inhibitors of human Apaf-1 apoptosome; O14727; reconstituted apoptosome caspase-3 activity, DEVD-Rh110 fluorescence; inhibition, % at 20 µM; 0.71% of 330,000 active; active = inhibition of at least 40% at 20 µM;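 also: plate controls were DMSO wells for no effect and DEVD-CHO caspase inhibitor wells for full effect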
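Material: reconstituted apoptosome with Apaf-1, cytochrome c, caspase-9, procaspase-3, dATP. Technique: Rh110 fluorescence intensity. Buffer or medium: pH 7.5 Hepes buffer with CHAPS, BSA, DTT. Times: 30 min plus 50 min, RT.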
TDP2 inh: blocks human TDP2 phosphodiesterase activity | 0.34% of 370,000 active | AID 720702 | recombinant TDP2, T5PNP hydrolysis, p-nitrophenol absorbance 415 nm | inhibition, % at 12.8 µM;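 active = inhibition above the mean of all tested compounds plus 3 SD, set per campaign, cut at about 25% in these data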;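 also: 0% = DMSO with enzyme and 100% = buffer with substrate but no TDP2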
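Assay system: Recombinant human TDP2 | Quantity: 120 nM TDP2 per well | Incubation: 2 h at 37 °C | Signal: Epi absorbance | Evaluation: Percent inhibition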
PAD4 inh: inhibitors of human PAD4; 0.41% of 330,000 active; inhibition, % at 6.36 µM; recombinant PAD4, RCA probe fluorescence polarization;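 active = percent inhibition above a cutoff equal to the mean of all tested compounds plus 3 SD, cut at about 15% in these data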;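 also: 0% = PAD4 with RCA probe and DMSO and 100% = probe without PAD4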
GSTO1 counter: blocks human GSTO1 in RBBP9 counter-screen. P78417. recombinant GSTO1, activity-based probe fluorescence polarization. inhibition, % at 5.96 µM. 1.1% of 300,000 active. AID 1974;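 active = inhibition above the campaign mean inhibition plus 3 SD, cut at about 35% in these data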;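 also: 0% = GSTO1-1 with DMSO and 100% = wells lacking GSTO1-1 enzyme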
PAD4 confirm: PAD4 (human) inhibition, confirmed | shares compounds with PAD4 inh | recombinant PAD4, RCA probe fluorescence polarization | inhibition, % at 6.36 µM | 28% of 1,200 active | AID 488796;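 active = mean inhibition across replicates above the hit cutoff set by the earlier primary screen, cut at about 15% in these data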;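 also: inhibitors block active-site labeling by the probe so polarization falls; 0% = PAD4 with probe and DMSO and 100% = probe without PAD4 enzyme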
Active calls of the source: *; ! = not active in a repeat. This is a sample that favours compounds with a hit; in the whole collection about 1.8% have one here.

Screening NNC(=O)c1snnc1-c1ccccc1 returned Fh CTSL1 inh -3, Apaf1 inhib -20, TDP2 inh 1, PAD4 inh 40*, GSTO1 counter 0 and PAD4 confirm 14.
`CCCCc1cc(=O)oc2cc(O)ccc12` gave Fh CTSL1 inh -2, Apaf1 inhib -2, TDP2 inh -9, PAD4 inh 24*, GSTO1 counter -2 and PAD4 confirm 4.
`O=C1CSC2(C(=O)N3CCCc4cccc2c43)N1c1cccc(C(F)(F)F)c1` (stereo not given) gave Fh CTSL1 inh -4, Apaf1 inhib 19, PAD4 inh 18*, GSTO1 counter -3 and PAD4 confirm 8.
`O=C(CN1C(=O)c2ccccc2C1=O)N1CCN(c2ccccc2)CC1` gave Fh CTSL1 inh 1, Apaf1 inhib 1, TDP2 inh -7, PAD4 inh 1 and GSTO1 counter 7.
Screening O=C(NCCO)Nc1ccc2nsnc2c1 returned Fh CTSL1 inh -1, Apaf1 inhib -2, TDP2 inh -8, PAD4 inh 1 and GSTO1 counter 2.
Screening Cc1ccc(/C(=N/Nc2nc3ccccc3s2)C2=C(O)c3ccccc3C2=O)cc1 returned Fh CTSL1 inh 2, Apaf1 inhib 11, TDP2 inh 10, PAD4 inh 42*, GSTO1 counter -17 and PAD4 confirm 17*.
`COC(=O)[C@]12C[C@H](CC(=O)NCCCN3CCCC3=O)C(=O)N(Cc3cccc4ccccc34)C1=C[C@H](C1CCCC1)O[C@@H]2C` gave TDP2 inh 1.
For CCOC(=O)CC(=O)Nc1c(C)cc(C)cc1C the results were Fh CTSL1 inh -4, Apaf1 inhib -6, PAD4 inh 0 and GSTO1 counter -5.
For c1ccc2c(c1)nnn2-c1ncnc2sc3c(c12)CCCC3 the results were Fh CTSL1 inh 1, Apaf1 inhib -4, TDP2 inh -5, PAD4 inh -3 and GSTO1 counter -4.
`CN1CC=C2C(C#N)=C(N)C(C#N)(C#N)C(c3ccsc3)C2C1` (stereo not given) gave Fh CTSL1 inh 1, Apaf1 inhib 1, TDP2 inh 8, PAD4 inh 15*, GSTO1 counter -1 and PAD4 confirm 6.
Screening CCSc1nc2ccccc2[nH]1 returned Fh CTSL1 inh 2, Apaf1 inhib -5, TDP2 inh 3, PAD4 inh 17*!, GSTO1 counter -2 and PAD4 confirm 6.
Screening Cc1cc(C)c(S(=O)(=O)Nc2ccc(Cl)cn2)c(C)c1 returned Fh CTSL1 inh -9, Apaf1 inhib 5, TDP2 inh 4, PAD4 inh 21*, GSTO1 counter 4 and PAD4 confirm 1.
CN1c2ccccc2C(C)(C)C12C=Cc1cc(O)ccc1O2 (stereo not given) was read as Fh CTSL1 inh -2, Apaf1 inhib 10, TDP2 inh 0, PAD4 inh -67 and GSTO1 counter 4.
`FC(F)Oc1ccc(NC(=S)NCc2ccccc2)cc1` gave Fh CTSL1 inh -4, Apaf1 inhib 2, TDP2 inh -1, PAD4 inh 5 and GSTO1 counter -5.
`CC(C)CC(=O)c1c(O)cc(O)c2c1OC1=C(C(=O)C(C)(C)C(=O)C1(C)C)C2CC(C)C` (stereo not given) gave TDP2 inh -3.
Screening O=S1OC(c2ccccc2)c2cc(Cl)ccc21 (stereo not given) returned Fh CTSL1 inh 1, Apaf1 inhib 7, TDP2 inh 11, PAD4 inh 40*, GSTO1 counter 7 and PAD4 confirm 35*.
For COC(=O)Nc1ccc(SCC(=O)c2cccc([N+](=O)[O-])c2)cc1 the results were Fh CTSL1 inh -17, Apaf1 inhib 6, TDP2 inh 8, PAD4 inh 26*, GSTO1 counter 11 and PAD4 confirm 19*.
Screening COC(=O)[C@]12C[C@H](CC(=O)N3CCCCC3)C(=O)N(Cc3ccc(Cl)cc3Cl)C1=C[C@H](C(C)C)O[C@@H]2C1CC1 returned TDP2 inh 2.
`CCN(CC)C(=O)CC[C@H]1CC[C@]2(CCCN(C(=O)c3cccnc3)C2)O1` gave TDP2 inh -6.
